The source of these data is ChEMBL document CHEMBL5096209, “Structure-Activity Studies of 3,9-Diazaspiro[5.5]undecane-Based γ-Aminobutyric Acid Type A Receptor Antagonists with Immunomodulatory Effect” (J Med Chem, 2021).

Each structure is given as a SMILES string.

Experiment [1] can be described thus: Antagonist activity at human alpha6beta2delta GABAA receptor expressed in HEK293 Flp-In cells by FMP assay. Type of experiment: cell-based, Flp-In-293. The gist of the method:
(§1)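 HEK293 Flp-In cells stably expressing human δ subunit, transiently transfected with human α and β subunits (1:1) to form αβδ receptors. Read-out is the FLIPR membrane potential dye ΔRFU, baseline to peak/plateau, with GABA EC80 as agonist. Four-parameter fit of concentration–inhibition curves gives IC50, from at least three independent experiments.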

The target of experiment [2] is T1, Gamma-aminobutyric acid receptor subunit alpha-1/beta-2/delta (Homo sapiens, UniProt O14764+P14867+P47870).
T1 sequence (P14867 whole entry): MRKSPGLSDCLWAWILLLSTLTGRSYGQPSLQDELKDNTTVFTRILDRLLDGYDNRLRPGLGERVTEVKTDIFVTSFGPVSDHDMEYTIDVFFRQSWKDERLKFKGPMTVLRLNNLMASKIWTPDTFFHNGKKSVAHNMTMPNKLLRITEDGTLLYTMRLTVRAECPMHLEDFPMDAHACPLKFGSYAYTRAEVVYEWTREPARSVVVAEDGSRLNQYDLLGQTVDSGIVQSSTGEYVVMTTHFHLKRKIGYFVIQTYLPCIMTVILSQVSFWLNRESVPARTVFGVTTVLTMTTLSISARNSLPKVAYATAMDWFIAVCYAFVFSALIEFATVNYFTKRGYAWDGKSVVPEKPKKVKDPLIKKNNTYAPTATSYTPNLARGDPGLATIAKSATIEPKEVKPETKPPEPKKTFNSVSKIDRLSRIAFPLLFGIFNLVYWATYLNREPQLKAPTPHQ
T1 sequence (P47870 whole entry): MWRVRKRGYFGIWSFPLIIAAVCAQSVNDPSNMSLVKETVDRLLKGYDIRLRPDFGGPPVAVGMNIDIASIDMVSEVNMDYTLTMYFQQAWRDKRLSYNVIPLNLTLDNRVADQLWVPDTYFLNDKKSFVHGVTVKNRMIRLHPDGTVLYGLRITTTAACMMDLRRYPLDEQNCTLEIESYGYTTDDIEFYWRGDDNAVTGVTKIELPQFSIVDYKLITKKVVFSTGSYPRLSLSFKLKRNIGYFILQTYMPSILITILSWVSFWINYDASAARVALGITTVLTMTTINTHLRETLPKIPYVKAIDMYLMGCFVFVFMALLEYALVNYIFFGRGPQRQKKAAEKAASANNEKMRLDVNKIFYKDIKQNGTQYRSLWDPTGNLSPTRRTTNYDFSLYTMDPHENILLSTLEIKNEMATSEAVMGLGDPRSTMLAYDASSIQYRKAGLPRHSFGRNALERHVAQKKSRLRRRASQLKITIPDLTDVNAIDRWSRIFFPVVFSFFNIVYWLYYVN
T1 sequence (O14764 whole entry): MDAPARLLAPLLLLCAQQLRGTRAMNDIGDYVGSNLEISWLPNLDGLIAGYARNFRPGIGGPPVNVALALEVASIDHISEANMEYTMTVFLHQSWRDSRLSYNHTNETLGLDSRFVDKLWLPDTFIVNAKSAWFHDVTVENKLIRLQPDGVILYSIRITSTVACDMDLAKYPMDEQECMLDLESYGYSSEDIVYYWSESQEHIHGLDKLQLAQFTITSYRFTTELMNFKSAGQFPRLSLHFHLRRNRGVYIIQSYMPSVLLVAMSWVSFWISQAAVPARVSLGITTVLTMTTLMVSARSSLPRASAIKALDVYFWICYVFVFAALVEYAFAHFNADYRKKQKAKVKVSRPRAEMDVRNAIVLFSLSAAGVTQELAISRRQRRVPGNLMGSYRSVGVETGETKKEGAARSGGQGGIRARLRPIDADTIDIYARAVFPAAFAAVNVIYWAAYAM
The experiment in a line: Antagonist activity at human alpha1beta2delta GABAA receptor expressed in HEK293 Flp-In cells by FMP assay. Type of experiment: cell-based, Flp-In-293. Put shortly: as §1

The target of experiment [3] is T2, GABA-A receptor; alpha-1/beta-2/gamma-2 (Homo sapiens, UniProt P14867+P18507+P47870).
T2 sequence (P14867 whole entry): T1 sequence (P14867 whole entry)
T2 sequence (P47870 whole entry): T1 sequence (P47870 whole entry)
T2 sequence (P18507 whole entry): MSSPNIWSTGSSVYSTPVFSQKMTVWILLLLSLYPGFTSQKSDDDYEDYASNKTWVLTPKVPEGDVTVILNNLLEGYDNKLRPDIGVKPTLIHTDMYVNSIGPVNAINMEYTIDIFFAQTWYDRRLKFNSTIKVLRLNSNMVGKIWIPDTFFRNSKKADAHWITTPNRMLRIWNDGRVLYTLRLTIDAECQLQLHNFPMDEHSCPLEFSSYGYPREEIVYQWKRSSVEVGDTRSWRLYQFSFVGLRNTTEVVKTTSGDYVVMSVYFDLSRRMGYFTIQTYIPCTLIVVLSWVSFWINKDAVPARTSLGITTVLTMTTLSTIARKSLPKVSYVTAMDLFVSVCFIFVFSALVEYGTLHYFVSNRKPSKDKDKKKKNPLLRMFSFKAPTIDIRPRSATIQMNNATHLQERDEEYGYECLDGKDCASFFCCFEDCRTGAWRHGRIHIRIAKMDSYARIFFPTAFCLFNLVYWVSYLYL
In words: Antagonist activity at human alpha1beta2gamma2 GABAA receptor expressed in HEK293 cells by FMP assay. Type of experiment: cell-based. Put shortly:
(§2)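 Human αβγ2 receptors in HEK293 cells: α1β2γ2 stably expressed, other αβγ2 subtypes transiently transfected into HEK293 Flp-In background cells (α:β:γ 1:1:2). FLIPR membrane potential assay with ΔRFU baseline to peak/plateau and GABA EC80 as agonist. IC50 from a four-parameter fit, at least three independent experiments.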

In experiment [4] the target is T3, GABA A receptor alpha-2/beta-2/gamma-2 (Homo sapiens, UniProt P18507+P47869+P47870).
T3 sequence (P47870 whole entry): T1 sequence (P47870 whole entry)
T3 sequence (P18507 whole entry): T2 sequence (P18507 whole entry)
T3 sequence (P47869 whole entry): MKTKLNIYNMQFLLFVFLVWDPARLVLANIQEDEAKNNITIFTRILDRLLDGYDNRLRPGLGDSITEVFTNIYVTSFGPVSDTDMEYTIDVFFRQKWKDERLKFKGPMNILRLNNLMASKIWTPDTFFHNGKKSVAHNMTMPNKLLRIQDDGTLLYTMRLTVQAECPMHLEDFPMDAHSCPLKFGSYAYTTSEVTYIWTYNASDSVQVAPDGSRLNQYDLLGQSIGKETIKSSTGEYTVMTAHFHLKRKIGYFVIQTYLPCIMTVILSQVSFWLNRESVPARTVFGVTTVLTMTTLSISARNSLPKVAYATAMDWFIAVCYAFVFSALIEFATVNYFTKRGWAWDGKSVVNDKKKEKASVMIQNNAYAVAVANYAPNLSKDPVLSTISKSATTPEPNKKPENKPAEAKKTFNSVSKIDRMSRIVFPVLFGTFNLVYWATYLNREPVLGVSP
The experiment in a line: Antagonist activity at human alpha2beta2gamma2 GABAA receptor expressed in HEK cells by FMP assay. Format: cell-based. Put shortly: as §2

Experiment [5] deals with GABA-A receptor; anion channel. In words: Displacement of [3H]-muscimol from rat brain cortex GABAA receptor assessed as inhibition constant incubated for 1 hr by top-counter microplate scintillation counter method. Type of experiment: cell membranes, Membrane.
The target in experiment [6] is T1, Gamma-aminobutyric acid receptor subunit alpha-1/beta-2/delta. The experiment in a line: Antagonist activity at recombinant human alpha1beta2delta GABAA receptor expressed in HEK293 Flp-In cells by FMP assay. Format: cell-based, Flp-In-293. The gist of the method:
as §1

Setting [7] is: Homo sapiens, Flp-In-293, read-out: pIC50 (converted).

For `Cc1cccc(C(=O)N2CCC3(CCNCC3)CC2)c1`, the IC50 was 1.91 µM in experiment [1] (setting [7]); 1.95 µM in experiment [1] (flp-in-293); 4.95 µM in experiment [2]; 4.9 µM in experiment [2] (read-out: pIC50 (converted)); 2.18 µM in experiment [3]; 2.19 µM in experiment [3] (read-out: pIC50 (converted)).
`CC(=O)Nc1cccc(C(=O)N2CCC3(CCNCC3)CC2)c1`: the IC50 in experiment [4] is 2.96 µM; in experiment [4] (read-out: pIC50 (converted)), 2.95 µM; in experiment [6], 6.68 µM; in experiment [6] (read-out: pIC50 (converted)), 6.76 µM. The Ki in experiment [5] was found to be 0.56 µM.
Take `Cc1ccc(C(=O)N2CCC3(CCNCC3)CC2)cc1`: the IC50 was 8.71 µM in experiment [1] (setting [7]); 8.87 µM in experiment [1] (flp-in-293); 13.2 µM in experiment [2]; 13.2 µM in experiment [2] (read-out: pIC50 (converted)); 10 µM in experiment [3]; 10 µM in experiment [3] (read-out: pIC50 (converted)).
Take `O=C(Nc1cccc(C(=O)N2CCC3(CCNCC3)CC2)c1)c1cccs1`: the IC50 in experiment [4] was 0.32 µM; in experiment [4] (read-out: pIC50 (converted)) it was 0.324 µM; in experiment [6] (read-out: pIC50 (converted)), 0.245 µM. Further, in experiment [5], the inhibition constant (Ki) is 0.02 µM.
